The nature of series [1]: Antiproliferative activity against human PC3 cells after 48 hrs by sulforhodamine B assay. In kind it is functional. Conditions: PC-3, 48 h. The procedure, abridged:
(§1)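 Tumor cells grown in RPMI 1640 with 5% fetal bovine serum, with penicillin/streptomycin in experimental cultures. Exposed in 96-well plates to samples in DMSO/RPMI at 0.25, 2.5, 25 and 250 µg/mL, 37 °C, 5% CO2, 48 h. Fixed with 50% trichloroacetic acid before (T0) and after treatment, protein stained with sulforhodamine B and read at 540 nm. GI50, TGI and LC50 in µg/mL from dose-response curves by non-linear regression.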

Series [2] deals with NCI/ADR-RES. Put plainly: Antiproliferative activity against human NCI/ADR-RES cells after 48 hrs by sulforhodamine B assay. In kind it is functional. The procedure, abridged: as §1
The test system of series [3] is MCF7. The experiment in a line: Antiproliferative activity against human MCF7 cells assessed as tumor growth inhibition after 48 hrs by sulforhodamine B assay. In kind it is functional. The conditions noted are these: MCF7, 48 h. The procedure, abridged:
as §1

In series [4] the test system is U-251. Put plainly: Antiproliferative activity against human U251 cells assessed as tumor growth inhibition after 48 hrs by sulforhodamine B assay. In kind it is functional. Conditions: U-251, 48 h. The procedure, abridged: as §1
The nature of series [5]: Antiproliferative activity against human PC3 cells assessed as tumor growth inhibition after 48 hrs by sulforhodamine B assay. The format is functional. Conditions: PC-3, 48 h. The procedure, abridged: as §1
Series [6] has as its system NCI-H460. The experiment in a line: Antiproliferative activity against human NCI-H460 cells after 48 hrs by sulforhodamine B assay. The conditions noted are these: NCI-H460, 48 h. In kind it is functional. In outline: as §1
Series [7] has as its system NCI-H460. Put plainly: Antiproliferative activity against human NCI-H460 cells assessed as tumor growth inhibition after 48 hrs by sulforhodamine B assay. The format is functional. Conditions: NCI-H460, 48 h. The procedure, abridged:
as §1

A short description of series [8]: Antiproliferative activity against human OVCAR3 cells assessed as tumor growth inhibition after 48 hrs by sulforhodamine B assay. The format is functional. The conditions noted are these: OVCAR-3, 48 h. In outline:
as §1

Series [9] deals with 786-0. Put plainly: Antiproliferative activity against human 786-0 cells after 48 hrs by sulforhodamine B assay. In kind it is functional. Conditions: 786-0, 48 h. In outline:
as §1

For series [10], the system named is HaCaT. The experiment in a line: Cytotoxicity against human HaCaT cells assessed as tumor growth inhibition after 48 hrs by sulforhodamine B assay. The format is cell-based. In outline: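 Non-tumor lines (human HaCaT keratinocytes; Vero) in RPMI 1640 with 5% FBS, with penicillin/streptomycin added to experimental cultures. 48 h exposure at 0.25–250 µg/mL (DMSO/RPMI), 37 °C, 5% CO2. TCA fixation at time zero and at end, sulforhodamine B protein stain, absorbance 540 nm. TGI (total growth inhibition) from non-linear regression of the dose-response curve.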

The subject of series [11] is U-251. Put plainly: Antiproliferative activity against human U251 cells after 48 hrs by sulforhodamine B assay. The conditions noted are these: U-251, 48 h. In kind it is functional. In outline: as §1
In series [12] the test system is 786-0. Put plainly: Antiproliferative activity against human 786-0 cells assessed as tumor growth inhibition after 48 hrs by sulforhodamine B assay. In kind it is functional. The conditions noted are these: 786-0, 48 h. In outline: as §1
The test system of series [13] is HaCaT. The experiment in a line: Cytotoxicity against human HaCaT cells after 48 hrs by sulforhodamine B assay. The format is cell-based.
The subject of series [14] is MCF7. Put plainly: Antiproliferative activity against human MCF7 cells after 48 hrs by sulforhodamine B assay. The format is functional. The conditions noted are these: MCF7, 48 h. The procedure, abridged:
as §1

A short description of series [15]: Antiproliferative activity against human OVCAR3 cells after 48 hrs by sulforhodamine B assay. Conditions: OVCAR-3, 48 h. In kind it is functional. The procedure, abridged: as §1
Series [16] deals with NCI/ADR-RES. Put plainly: Antiproliferative activity against human NCI/ADR-RES cells assessed as tumor growth inhibition after 48 hrs by sulforhodamine B assay. In kind it is functional. In outline: as §1

These results are taken from ChEMBL document CHEMBL3392966, “Antiproliferative activity of synthetic fatty acid amides from renewable resources” (Bioorg Med Chem, 2015).

Converted amounts (≈) assume the structure as drawn. A value given as a limit tells only on which side of the number the result lay.

On to `CCCCC/C=C\C/C=C\CCCCCCCC(=O)N1CCCCC1`, for which the GI50 in [1] came to 53.6 mg/L (≈ 154 µM); in the series on NCI/ADR-RES [2], 63.2 mg/L (≈ 182 µM); in the series with NCI-H460 [6], 29.1 mg/L (≈ 83.7 µM); in the series with 786-0 [9], 58.4 mg/L (≈ 168 µM); in the series with U-251 [11] it was 44.2 mg/L (≈ 127 µM); with MCF7 [14], 22.1 mg/L (≈ 63.6 µM). Further, in series [15], it took 48.9 mg/L (≈ 141 µM) to inhibit growth by half (GI50). Besides, the TGI amounted to 44.2 mg/L (≈ 127 µM) with MCF7 [3]; 22.1 mg/L (≈ 63.6 µM) with U-251 [4]; 48.9 mg/L (≈ 141 µM) in [5]; 53.6 mg/L (≈ 154 µM) with NCI-H460 [7]; 58.4 mg/L (≈ 168 µM) in series [8]; 30.5 mg/L (≈ 87.7 µM) in the series with HaCaT [10]. Also, the TGI was 29.1 mg/L (≈ 83.7 µM) in the series on 786-0 [12] and 63.2 mg/L (≈ 182 µM) in the series with NCI/ADR-RES [16]. For the same molecule, the LC50 in the series on HaCaT [13] turned out to be 4.2 mg/L (≈ 12.1 µM).

For the molecule `CCCCCCCC/C=C/CCCCCCCC(=O)N[C@@H](C)c1ccccc1`, the total growth inhibition concentration (TGI) (with MCF7 [3]; in the series with U-251 [4]; in series [5]; with NCI-H460 [7]; in series [8]; with HaCaT [10]) was more than 250 mg/L each time. In addition, the TGI with 786-0 [12] and with NCI/ADR-RES [16] was more than 250 mg/L throughout. The LC50 in the series on HaCaT [13] stood at 24.6 mg/L (≈ 63.8 µM). The GI50 in the series with MCF7 [14] was found to be 110 mg/L (≈ 286 µM); in series [15], 21.7 mg/L (≈ 56.3 µM).

In the case of `CCCCCCCCCCCCCCCCCC(=O)N1CCCC1`, the concentration for 50% growth inhibition (GI50) stood at 9.4 mg/L (≈ 27.8 µM) in series [1]; 7.1 mg/L (≈ 21 µM) in the series on NCI/ADR-RES [2]; 10.8 mg/L (≈ 32 µM) in the series on NCI-H460 [6]; 14 mg/L (≈ 41.5 µM) in the series on 786-0 [9]; 8 mg/L (≈ 23.7 µM) in the series with U-251 [11]; 7.4 mg/L (≈ 21.9 µM) with MCF7 [14]. The GI50 in series [15] amounted to 7.3 mg/L (≈ 21.6 µM). Besides, the TGI in the series on MCF7 [3] is 39.9 mg/L (≈ 118 µM); in the series with U-251 [4], 32.5 mg/L (≈ 96.3 µM); in [5] it was 36 mg/L (≈ 107 µM); with NCI-H460 [7], 56.8 mg/L (≈ 168 µM); in [8], 68.5 mg/L (≈ 203 µM); in the series with HaCaT [10] it was 27.4 mg/L (≈ 81.2 µM). The values for the TGI in the series on 786-0 [12] and with NCI/ADR-RES [16] were 48.4 mg/L (≈ 143 µM) and 43.5 mg/L (≈ 129 µM), respectively. In the series with HaCaT [13], this molecule returned an LC50 of 6.3 mg/L (≈ 18.7 µM).

As to `CCCCCC[C@@H](O)C/C=C\CCCCCCCC(=O)N1CCCCC1`, the GI50 in series [1] was found to be 23.3 mg/L (≈ 63.7 µM); in the series with NCI/ADR-RES [2], 22.7 mg/L (≈ 62.1 µM); with NCI-H460 [6], 10.7 mg/L (≈ 29.3 µM); in the series with 786-0 [9], 24.2 mg/L (≈ 66.2 µM); in the series on U-251 [11], 14.8 mg/L (≈ 40.5 µM); in the series with MCF7 [14] it was 6.3 mg/L (≈ 17.2 µM). The GI50 in [15] was 16.6 mg/L (≈ 45.4 µM). Also, the TGI worked out at 14.8 mg/L (≈ 40.5 µM) with MCF7 [3]; 6.3 mg/L (≈ 17.2 µM) with U-251 [4]; 16.6 mg/L (≈ 45.4 µM) in series [5]; 23.3 mg/L (≈ 63.7 µM) in the series on NCI-H460 [7]; 24.2 mg/L (≈ 66.2 µM) in series [8]; 12.8 mg/L (≈ 35 µM) in the series with HaCaT [10]. The TGI with 786-0 [12] was determined as 10.7 mg/L (≈ 29.3 µM); in the series on NCI/ADR-RES [16], 22.7 mg/L (≈ 62.1 µM). The same molecule returned a 50% lethal concentration (LC50) in the series with HaCaT [13] of 2.6 mg/L (≈ 7.11 µM).

Turning to `CCCCCCCCCCCCCCCCCC(=O)N1CCOCC1`, the GI50 in series [1] is 41.1 mg/L (≈ 116 µM); in the series on NCI/ADR-RES [2] it was 33.1 mg/L (≈ 93.6 µM); in the series with NCI-H460 [6], 53.1 mg/L (≈ 150 µM); in the series on 786-0 [9], 41.1 mg/L (≈ 116 µM); in the series with U-251 [11], 39.9 mg/L (≈ 113 µM); with MCF7 [14], 42.8 mg/L (≈ 121 µM). This molecule yielded a concentration for 50% growth inhibition (GI50) in [15] of 43.3 mg/L (≈ 122 µM). The TGI with MCF7 [3] worked out at 81.7 mg/L (≈ 231 µM); in the series with U-251 [4] it was 82.6 mg/L (≈ 234 µM); in [5] it was 102 mg/L (≈ 290 µM); with NCI-H460 [7], 161 mg/L (≈ 455 µM); in [8], 111 mg/L (≈ 314 µM); in the series on HaCaT [10] it was 94.2 mg/L (≈ 266 µM). Besides, the TGI in the series on 786-0 [12] was determined as 85.6 mg/L (≈ 242 µM); in the series on NCI/ADR-RES [16], 86.9 mg/L (≈ 246 µM). This molecule showed an LC50 in the series on HaCaT [13] of 41.5 mg/L (≈ 117 µM).

On to `CCCCCCCCCCCCCCCCCC(=O)NCCO` [N-(2-HYDROXYETHYL)STEARAMIDE], for which the GI50 in series [1] is 75.6 mg/L (≈ 231 µM); in the series with NCI/ADR-RES [2] it was 158 mg/L (≈ 481 µM); with U-251 [11], 117 mg/L (≈ 357 µM); in the series with MCF7 [14] it was 130 mg/L (≈ 395 µM); in series [15], 158 mg/L (≈ 481 µM). For the same molecule, the TGI (with MCF7 [3]; with U-251 [4]; in series [5]; in the series with NCI-H460 [7]; in series [8]; in the series on HaCaT [10]) was more than 250 mg/L each time. The TGI in the series with 786-0 [12] and in the series with NCI/ADR-RES [16] was more than 250 mg/L throughout. This molecule also came in with an LC50 in the series on HaCaT [13] of 117.7 mg/L (≈ 359 µM).

In the series on NCI/ADR-RES [2], `CCCCCCCCCCCCCCCC(=O)NCCO` [PALMIDROL] yielded a GI50 of 158 mg/L (≈ 527 µM). In addition, the concentration for total growth inhibition (TGI) (in the series with MCF7 [3]; in the series with U-251 [4]; in [5]; with NCI-H460 [7]; in series [8]; with HaCaT [10]) was more than 250 mg/L in each case. In addition, the TGI in the series with 786-0 [12] and in the series with NCI/ADR-RES [16] was more than 250 mg/L each time.
